According to ChEMBL document CHEMBL3769310, “Scouting new sigma receptor ligands: Synthesis, pharmacological evaluation and molecular modeling of 1,3-dioxolane-based structures and derivatives” (Eur J Med Chem, 2016):
Active and inactive are the calls of the source.

How the values were obtained:
[1] = target: T1, 5-hydroxytryptamine receptor 1A (Homo sapiens, UniProt P08908); assay: Displacement of [3H]8-OH-DPAT from human 5-HT1A expressed in human HeLa cells after 30 mins; type: cell-based
T1 sequence (P08908 whole entry): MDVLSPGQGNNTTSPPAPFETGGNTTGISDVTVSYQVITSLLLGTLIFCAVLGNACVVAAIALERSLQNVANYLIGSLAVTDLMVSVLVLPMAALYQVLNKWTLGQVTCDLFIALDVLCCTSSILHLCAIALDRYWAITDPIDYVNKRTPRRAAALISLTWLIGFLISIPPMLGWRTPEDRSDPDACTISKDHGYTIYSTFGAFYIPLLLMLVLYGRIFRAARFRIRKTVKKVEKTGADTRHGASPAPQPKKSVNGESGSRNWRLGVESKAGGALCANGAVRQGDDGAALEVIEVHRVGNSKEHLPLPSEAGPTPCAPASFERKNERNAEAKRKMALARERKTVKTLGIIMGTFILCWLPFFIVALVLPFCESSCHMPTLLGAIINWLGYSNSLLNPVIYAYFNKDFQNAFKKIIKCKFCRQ

[2] = species on record: Cavia porcellus; assay: Selectivity ratio of Ki for sigma-1 receptor in guinea pig brain membranes to Ki for sigma-2 receptor in guinea pig brain membranes; type: cell membranes
[3] = tested on: HeLa; assay: Selectivity ratio of Ki for sigma-2 receptor in guinea pig brain membranes to Ki for human 5-HT1A expressed in human HeLa cells; type: cell-based
[4] = Displacement of [3H]DTG from sigma-2 receptor in guinea pig brain membranes after 120 mins by liquid scintillation counting method; type: cell membranes, Cavia porcellus, Membrane
Summary of the method: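 Nonspecific with 5 µM DTG. Stopped with ice-cold 10 mM Tris pH 8.0, filtered on PEI-soaked GF/B, scintillation counted. Ki from duplicates, three experiments.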

[5] = tested on: HeLa; assay: Selectivity ratio of Ki for sigma-1 receptor in guinea pig brain membranes to Ki for human 5-HT1A expressed in human HeLa cells; type: cell-based
[6] = target: Sigma non-opioid intracellular receptor 1 (Cavia porcellus, UniProt Q60492); assay: Displacement of [3H]-(+)-pentazocine from sigma-1 receptor in guinea pig brain membranes after 150 mins by liquid scintillation counting method; type: cell membranes, Membrane
Sigma non-opioid intracellular receptor 1, sequence (Q60492 whole entry): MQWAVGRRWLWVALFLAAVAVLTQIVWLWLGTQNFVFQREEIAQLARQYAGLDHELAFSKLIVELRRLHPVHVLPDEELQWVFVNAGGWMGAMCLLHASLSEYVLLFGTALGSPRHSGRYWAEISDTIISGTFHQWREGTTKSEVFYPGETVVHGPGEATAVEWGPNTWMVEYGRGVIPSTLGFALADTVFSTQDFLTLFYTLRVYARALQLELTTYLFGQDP

[7] = tested on: Rattus norvegicus; assay: Analgesic activity in Sprague-Dawley rat assessed as withdrawal latency at 1 mg/kg, sc measured after 30 to 120 mins by tail flick test; type: functional, organism-based
Summary of the method: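 Male Sprague-Dawley rats, 180–200 g, 8–10 per group, dosed s.c. Radiant heat tail-flick with I.R. source on lower third of tail at 25 ± 1 °C. Basal latency 3–4 s, taken as mean of three readings at 5 min intervals. Cut-off 10 s. Latencies read at 30, 45, 60, 90 and 120 min after injection; saline group as control. Blinded observers; mean ± SE, two-way ANOVA then t test.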

Structure (SMILES)	Ki [1]	Ratio Ki [2]	Ratio Ki [3]	pKi [4]	Ratio Ki [5]	Ki [6]	Activity [7]
c1ccc(CC2CCN(C[C@@H]3CO[C@@](c4ccccc4)(C4CCCCC4)O3)CC2)cc1 (relative stereo)	> 1000 nM	3	> 19	6.84	> 19	52.5 nM	–
c1ccc(CN2CCN(C[C@@H]3CO[C@@](c4ccccc4)(C4CCCCC4)O3)CC2)cc1 (relative stereo)	> 1000 nM	1	> 56	7.75	> 56	30.9 nM	–
c1ccc(CN2CCN(CC3COC4(CCCCC4)O3)CC2)cc1 (centres undefined)	> 1000 nM	47	> 1350	7.46	> 1350	0.741 nM	inactive
O[C@@H]1[C@@H](CN2CCC(Cc3ccccc3)CC2)CCC1(c1ccccc1)c1ccccc1 (relative stereo)	50.1 nM	39	0.21	5.05	0.21	229 nM	–
O[C@H]1[C@@H](CN2CCC(Cc3ccccc3)CC2)CCC1(c1ccccc1)c1ccccc1 (relative stereo)	7.59 nM	8	0.02	5.66	0.02	282 nM	–
O=C1C(CN2CCC(Cc3ccccc3)CC2)CCC1(c1ccccc1)c1ccccc1 (centres undefined)	> 1000 nM	2	1	5.66	1	1120 nM	–
O=C1C(CN2CCN(Cc3ccccc3)CC2)CCC1(c1ccccc1)c1ccccc1 (centres undefined)	> 1000 nM	20	> 1.5	4.9	> 1.5	646 nM	–
c1ccc(CC2CCN(CC3COC(c4ccccc4)(c4ccccc4)O3)CC2)cc1 (centres undefined)	550 nM	3	251	8.2	251	2.19 nM	–
c1ccc(CN2CCN(CC3COc4ccccc4O3)CC2)cc1 (centres undefined)	–	–	–	7.55	–	15.8 nM	–
c1ccc(CN2CCN(C[C@H]3CO[C@@](c4ccccc4)(C4CCCCC4)O3)CC2)cc1 (relative stereo)	> 1000 nM	15	> 933	7.79	> 933	1.07 nM	–
c1ccc(CC2CCN(CC3COC(C4CCCCC4)(C4CCCCC4)O3)CC2)cc1 (centres undefined)	> 1000 nM	> 5	> 5	< 6	> 5	209 nM	–
c1ccc(CN2CCN(CCOC(c3ccccc3)c3ccccc3)CC2)cc1	> 1000 nM	1	> 89	7.95	> 89	20.4 nM	–
c1ccc(CC2CCN(CC3COc4ccccc4O3)CC2)cc1 (centres undefined)	–	–	–	7.6	–	16.6 nM	–
c1ccc(CC2CCN(CCOC(c3ccccc3)c3ccccc3)CC2)cc1	> 1000 nM	3	> 18	6.77	> 18	56.2 nM	–
O[C@@H]1[C@@H](CN2CCN(Cc3ccccc3)CC2)CCC1(c1ccccc1)c1ccccc1 (relative stereo)	126 nM	3	3	7	3	38 nM	–
c1ccc(CN2CCN(CC3CSC(c4ccccc4)(c4ccccc4)O3)CC2)cc1 (centres undefined)	–	3	> 16	6.67	> 16	63.1 nM	–
OCC(CN1CCC(Cc2ccccc2)CC1)OC(c1ccccc1)c1ccccc1 (centres undefined)	417 nM	1	2.5	6.56	2.5	200 nM	–
c1ccc(CC2CCN(C[C@H]3CO[C@@](c4ccccc4)(C4CCCCC4)O3)CC2)cc1	> 1000 nM	7	> 18	6.43	> 18	56.2 nM	–
c1ccc(CC2CCN(CC3CSC(c4ccccc4)(c4ccccc4)S3)CC2)cc1 (centres undefined)	> 1000 nM	5	> 66	7.11	> 66	15.1 nM	–
c1ccc(CN2CCN(CC3COC(C4CCCCC4)(C4CCCCC4)O3)CC2)cc1 (centres undefined)	> 1000 nM	2	> 29	8.3	> 29	3.39 nM	–
OCC(CN1CCN(Cc2ccccc2)CC1)OC(c1ccccc1)c1ccccc1 (centres undefined)	> 1000 nM	2	> 89	7.75	> 89	11.2 nM	–
c1ccc(CN2CCN(CC3CSC(c4ccccc4)(c4ccccc4)S3)CC2)cc1 (centres undefined)	> 1000 nM	8	> 3	5.64	> 3	302 nM	–
c1ccc(CN2CCN(CC3COC(c4ccccc4)(c4ccccc4)O3)CC2)cc1 (centres undefined)	> 1000 nM	3	> 589	8.38	> 589	1.7 nM	–
c1ccc(CC2CCN(CC3CCC(c4ccccc4)(c4ccccc4)O3)CC2)cc1 (centres undefined)	> 1000 nM	1	> 6	6.69	> 6	174 nM	–
c1ccc(CC2CCN(CC3CSC(c4ccccc4)(c4ccccc4)O3)CC2)cc1 (centres undefined)	–	2	> 83	7.55	> 83	12 nM	–
O[C@H]1[C@@H](CN2CCN(Cc3ccccc3)CC2)CCC1(c1ccccc1)c1ccccc1 (relative stereo)	7.24 nM	6.8	0.2	6.62	0.2	35.5 nM	–
c1ccc(CC2CCN(CC3COC4(CCCCC4)O3)CC2)cc1 (centres undefined)	162 nM	10	81	7.72	81	2 nM	–
c1ccc(CN2CCN(CC3CCC(c4ccccc4)(c4ccccc4)O3)CC2)cc1 (centres undefined)	> 1000 nM	3	> 11	6.65	> 11	87.1 nM	–
